Reference: publication PMC11393732 (RSC Medicinal Chemistry, 2024)

What was measured:
KDM3B [1] = target: T1, KDM3B (Homo sapiens, UniProt Q7LBC6); experiment: Western blot KDM3B degradation in SW480 cells; type: cell-based
In short: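 SW480 cells exposed to test compound for 16 h, then total lysates protein-normalised and run on SDS-PAGE. Semi-dry transfer to PVDF, 1 h block in 5% milk. Primary antibody overnight at 4 °C in 1% milk, secondary 1 h at RT, TBST washes, α-tubulin as loading control. Rescue arms co-treated with MLN4924 (1 μM) or pomalidomide (100 μM). Test compound at 0.1 μM for the KDM3A blot and 1 μM for the KDM3B blot.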

[2] = test system: KDM4 family proteins (KDM4A, KDM4B and KDM4C); experiment: Western blot KDM4 family proteins in SW480 cells; type: cell-based, human
In short: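 Lysates from compound-treated SW480 cells normalised for total protein and resolved by SDS-PAGE. Semi-dry transfer to PVDF, 1 h block in 5% milk. Overnight incubation at 4 °C with anti-KDM4A, -KDM4B or -KDM4C antibody in 1% milk, secondary 1 h at RT, TBST washes, α-tubulin as loading control.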

CCND1 = experiment: IHC of HCP-1 xenograft tumors, CCND1; type: in vivo, mice; settings: HCP-1 xenograft tumor tissues
In short: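 Tumours came from ALDHHigh HCP-1 xenografts in NSG mice given test compound IP (3, 10 or 35 mg kg−1) for 16 days. Paraffin sections were deparaffinised and rehydrated, then antigen-unmasked. Peroxidase blocked; sections blocked 1 h in 10% goat serum. Primary antibody overnight at 4 °C, biotinylated secondary 30 min at RT, avidin–biotin peroxidase detection, hematoxylin counterstain.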

KDM3B [3] = target: T1, KDM3B; experiment: Western blot KDM3B degradation in HCP-1 cells; type: cell-based
[4] = test system: Wnt target genes in HCP-1 cells; experiment: RT-qPCR of Wnt target gene expression in HCP-1; type: cell-based, human
In short: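 Cells in 6-well plates exposed to test compound for 16 h. Total RNA extracted; 1 μg reverse-transcribed with M-MuLV and random hexamers. SYBR Green qPCR for the named genes, quantified by 2ΔΔct against tubulin. Mean ± SD; unpaired two-tailed Student's t-test.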

[5] = test system: ALDH^High-HCP-1 CSC-derived tumors; experiment: In vivo tumor growth, ALDH^High-HCP-1 CSC xenograft; set-up: species or system mice
In short: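 NSG mice in 5 groups of 5. FACS-sorted ALDHHigh HCP-1 cells (2500 in Matrigel) injected subcutaneously into both flanks. Test compound given IP at 3, 10 or 35 mg kg−1, or IOX1 at 10 mg kg−1, in PBS/Kolliphor EL vehicle; controls got vehicle; 16 days. Body weight taken every other day, tumour volume on days 9, 13–16, tumour weight at sacrifice.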

hERG potassium channel = hERG potassium channel (Homo sapiens, UniProt Q12809); experiment: hERG automated patch-clamp assay; type: cell-based
In short: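 hERG-expressing CHO-K1 cells were plated at least 24 h beforehand and recorded by whole-cell patch clamp at about RT with 0.1% Pluronic F-68. Holding −80 mV; 500 ms step to −40 mV for leak subtraction; 500 ms step to +40 mV, then 100 ms ramp to −80 mV for tail current, every 8 s. Block = mean tail amplitude over the last 15 s with test compound ÷ control.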

KDM3A = target: T2, KDM3A (Homo sapiens, UniProt Q9Y4C1); experiment: Western blot KDM3A degradation in HCP-1 cells; type: cell-based
T2 sequence (Q9Y4C1 1-1321): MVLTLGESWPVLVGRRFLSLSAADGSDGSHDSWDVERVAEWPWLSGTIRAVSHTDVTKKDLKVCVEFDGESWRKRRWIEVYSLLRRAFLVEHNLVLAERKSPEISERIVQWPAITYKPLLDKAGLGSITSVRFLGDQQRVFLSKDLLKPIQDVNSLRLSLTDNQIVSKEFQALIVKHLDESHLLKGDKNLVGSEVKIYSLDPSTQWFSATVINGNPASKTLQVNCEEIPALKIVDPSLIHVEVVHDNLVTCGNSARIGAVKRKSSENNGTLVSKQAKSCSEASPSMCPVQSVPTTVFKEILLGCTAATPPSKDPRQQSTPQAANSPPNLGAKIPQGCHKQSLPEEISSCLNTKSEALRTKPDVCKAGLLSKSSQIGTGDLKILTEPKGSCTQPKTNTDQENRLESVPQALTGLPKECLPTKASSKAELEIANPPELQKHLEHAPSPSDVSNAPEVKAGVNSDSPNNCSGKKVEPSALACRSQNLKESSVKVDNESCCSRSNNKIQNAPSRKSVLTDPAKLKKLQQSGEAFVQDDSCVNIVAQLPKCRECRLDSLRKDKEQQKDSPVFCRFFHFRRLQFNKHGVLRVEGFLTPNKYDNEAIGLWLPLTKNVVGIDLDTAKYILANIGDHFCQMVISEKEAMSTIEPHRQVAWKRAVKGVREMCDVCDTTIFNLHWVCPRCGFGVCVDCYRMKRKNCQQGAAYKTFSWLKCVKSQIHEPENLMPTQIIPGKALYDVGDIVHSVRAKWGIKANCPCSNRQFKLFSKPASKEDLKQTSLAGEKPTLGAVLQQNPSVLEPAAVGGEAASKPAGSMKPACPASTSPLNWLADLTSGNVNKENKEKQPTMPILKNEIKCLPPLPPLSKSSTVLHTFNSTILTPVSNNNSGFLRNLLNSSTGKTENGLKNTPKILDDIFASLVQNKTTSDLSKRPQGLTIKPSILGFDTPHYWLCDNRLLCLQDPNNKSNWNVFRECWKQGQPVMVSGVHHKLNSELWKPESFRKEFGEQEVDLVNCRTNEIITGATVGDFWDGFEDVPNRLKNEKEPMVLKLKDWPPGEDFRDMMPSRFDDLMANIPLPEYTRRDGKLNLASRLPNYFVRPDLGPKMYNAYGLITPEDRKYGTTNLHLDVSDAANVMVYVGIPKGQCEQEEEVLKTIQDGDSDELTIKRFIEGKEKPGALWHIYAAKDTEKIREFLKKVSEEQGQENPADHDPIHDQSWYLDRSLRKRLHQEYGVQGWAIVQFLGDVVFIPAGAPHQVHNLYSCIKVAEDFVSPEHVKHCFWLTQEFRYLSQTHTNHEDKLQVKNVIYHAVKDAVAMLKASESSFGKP

T1 sequence (Q7LBC6 whole entry): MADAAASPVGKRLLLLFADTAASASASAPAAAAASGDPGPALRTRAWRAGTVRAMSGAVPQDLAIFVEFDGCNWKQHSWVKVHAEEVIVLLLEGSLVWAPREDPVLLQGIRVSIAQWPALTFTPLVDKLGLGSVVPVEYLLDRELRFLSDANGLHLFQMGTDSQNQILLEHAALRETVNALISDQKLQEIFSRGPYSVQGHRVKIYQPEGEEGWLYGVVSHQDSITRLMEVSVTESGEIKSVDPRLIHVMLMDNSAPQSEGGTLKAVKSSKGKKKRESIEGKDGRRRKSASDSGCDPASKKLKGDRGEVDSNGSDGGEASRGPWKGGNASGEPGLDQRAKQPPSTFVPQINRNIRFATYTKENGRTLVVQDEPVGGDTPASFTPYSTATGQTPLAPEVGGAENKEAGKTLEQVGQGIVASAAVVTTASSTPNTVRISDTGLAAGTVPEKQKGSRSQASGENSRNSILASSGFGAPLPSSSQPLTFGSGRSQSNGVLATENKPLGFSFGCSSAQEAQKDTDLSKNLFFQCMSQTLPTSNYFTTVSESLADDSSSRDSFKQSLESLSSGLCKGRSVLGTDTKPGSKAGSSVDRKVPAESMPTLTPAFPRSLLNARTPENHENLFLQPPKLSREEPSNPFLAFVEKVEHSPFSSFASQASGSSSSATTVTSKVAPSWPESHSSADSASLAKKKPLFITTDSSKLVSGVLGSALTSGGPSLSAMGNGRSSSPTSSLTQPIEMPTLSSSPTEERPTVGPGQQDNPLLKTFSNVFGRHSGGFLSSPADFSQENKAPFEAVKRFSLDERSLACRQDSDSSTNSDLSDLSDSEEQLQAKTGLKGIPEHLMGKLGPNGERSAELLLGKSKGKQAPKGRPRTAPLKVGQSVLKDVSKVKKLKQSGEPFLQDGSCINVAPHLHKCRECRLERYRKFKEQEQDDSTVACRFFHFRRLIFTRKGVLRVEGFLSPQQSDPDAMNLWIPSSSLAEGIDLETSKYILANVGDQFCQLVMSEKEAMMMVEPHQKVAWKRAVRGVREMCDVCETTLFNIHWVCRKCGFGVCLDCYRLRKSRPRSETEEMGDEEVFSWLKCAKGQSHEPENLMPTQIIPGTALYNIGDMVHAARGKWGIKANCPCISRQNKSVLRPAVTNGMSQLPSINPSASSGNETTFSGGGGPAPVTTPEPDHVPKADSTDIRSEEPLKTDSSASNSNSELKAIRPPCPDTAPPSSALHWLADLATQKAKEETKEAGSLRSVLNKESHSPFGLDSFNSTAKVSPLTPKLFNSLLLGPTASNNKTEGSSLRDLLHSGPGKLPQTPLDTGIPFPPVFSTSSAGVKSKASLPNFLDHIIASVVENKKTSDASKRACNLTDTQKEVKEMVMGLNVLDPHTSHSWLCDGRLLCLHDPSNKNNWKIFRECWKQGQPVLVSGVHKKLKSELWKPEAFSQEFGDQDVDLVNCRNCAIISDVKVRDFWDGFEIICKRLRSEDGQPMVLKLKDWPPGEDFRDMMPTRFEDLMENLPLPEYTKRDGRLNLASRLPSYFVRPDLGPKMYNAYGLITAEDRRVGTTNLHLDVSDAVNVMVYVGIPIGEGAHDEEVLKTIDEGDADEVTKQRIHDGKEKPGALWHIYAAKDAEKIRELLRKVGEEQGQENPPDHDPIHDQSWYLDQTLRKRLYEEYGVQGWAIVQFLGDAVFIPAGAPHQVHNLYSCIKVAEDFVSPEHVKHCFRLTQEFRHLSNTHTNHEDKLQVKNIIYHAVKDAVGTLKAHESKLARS
hERG potassium channel, sequence (Q12809 whole entry): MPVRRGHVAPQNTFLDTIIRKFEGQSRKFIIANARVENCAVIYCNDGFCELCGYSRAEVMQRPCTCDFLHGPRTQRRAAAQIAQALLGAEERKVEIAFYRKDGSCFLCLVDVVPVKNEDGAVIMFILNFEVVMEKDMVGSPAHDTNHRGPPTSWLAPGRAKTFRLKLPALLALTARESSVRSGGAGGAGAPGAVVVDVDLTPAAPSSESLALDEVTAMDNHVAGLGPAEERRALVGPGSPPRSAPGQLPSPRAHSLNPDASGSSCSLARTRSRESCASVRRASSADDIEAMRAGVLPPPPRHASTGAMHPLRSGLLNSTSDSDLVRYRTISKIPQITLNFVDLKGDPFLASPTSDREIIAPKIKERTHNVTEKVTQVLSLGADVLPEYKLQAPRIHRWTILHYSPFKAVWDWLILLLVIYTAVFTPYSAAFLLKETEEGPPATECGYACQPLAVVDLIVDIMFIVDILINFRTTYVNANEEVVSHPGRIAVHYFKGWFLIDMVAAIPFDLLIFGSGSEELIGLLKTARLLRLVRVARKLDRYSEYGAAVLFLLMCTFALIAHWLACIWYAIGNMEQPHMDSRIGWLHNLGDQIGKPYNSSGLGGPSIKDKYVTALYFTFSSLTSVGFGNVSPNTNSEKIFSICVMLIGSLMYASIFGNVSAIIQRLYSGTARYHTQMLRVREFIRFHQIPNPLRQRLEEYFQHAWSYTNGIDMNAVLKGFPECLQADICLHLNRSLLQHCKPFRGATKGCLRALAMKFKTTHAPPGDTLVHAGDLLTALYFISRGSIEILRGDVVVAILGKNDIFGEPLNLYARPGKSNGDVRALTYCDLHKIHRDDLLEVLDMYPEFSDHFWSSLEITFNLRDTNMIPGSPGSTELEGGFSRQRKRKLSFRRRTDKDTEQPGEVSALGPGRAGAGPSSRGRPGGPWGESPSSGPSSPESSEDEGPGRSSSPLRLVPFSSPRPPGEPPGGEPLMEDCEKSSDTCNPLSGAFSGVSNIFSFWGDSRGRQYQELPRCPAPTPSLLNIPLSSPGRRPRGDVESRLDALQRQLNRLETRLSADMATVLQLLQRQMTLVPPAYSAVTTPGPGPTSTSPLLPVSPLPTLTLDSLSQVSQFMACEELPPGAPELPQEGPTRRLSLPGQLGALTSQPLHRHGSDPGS

`O=C1CCC(N2C(=O)c3cccc(NCCOCCOCCOCCOCCNC(=O)c4ccc(O)c5ncccc45)c3C2=O)C(=O)N1` (stereo not shown) [Compound 4, N-(14-((2-(2,6-Dioxopiperidin-3-yl)-1,3-dioxoisoindolin-4-yl)amino)-3,6,9,12-tetraoxatetradecyl)-8-hydroxyquinoline-5-carboxamide] was tested, and the Dmax (KDM3B [1]; SW480, read-out: Dmax KDM3B) was 88.5%, the “KDM3B degradation with MLN4924 co-treatment” value (KDM3B [1]; SW480, MLN4924 1 μM, compound 4 1 μM) was “could be restored by MLN4924” and the “KDM3B degradation with pomalidomide or IOX1 co-treatment” value (KDM3B [1]; SW480, pomalidomide 100 μM, compound 4 1 μM) was “could also be suppressed by either pomalidomide or IOX1”. For the same molecule, the “KDM3B degradation (western blot)” value (KDM3B [1]; SW480 cells, 16 hours) was “degrades both KDM3A and KDM3B at nanomolar concentrations”, the DC50 (KDM3B [1]; read-out: DC50 KDMB, SW480 cells, 16 hours) was 173 nM and the “effect on KDM4 family proteins” value [2] was “not dramatically affected”. The “CCND1 expression (IHC)” value (CCND1) was “downregulated”, the KDM3B degradation (KDM3B [3]) was “potently induce KDM3A and KDM3B degradation” and the “suppression of Wnt target gene expression (AXIN2, DKK1, CCND1)” value ([4]; HCP-1, 50 μM, 16-hour treatment, in most cases) was ≥ 50%. For the same molecule, the “expression of colorectal CSC signature genes (ASCL2, RNF43, ZNRF3, LGR5)” value ([4]; HCP-1, 16 hours) was “strongly inhibited”, the “tumor volume and tumor weight vs IOX1 group” value ([5]; 3 mg kg^−1 IP vs IOX1 10 mg kg^−1) was “no significant change” and the CSC-derived tumor growth ([5]; 3, 10, 35 mg kg^−1 IP, 16 days, vs vehicle) was “significantly inhibited”. The “tumor volume and tumor weight vs IOX1 group” value ([5]; 10 and 35 mg kg^−1 IP vs IOX1 10 mg kg^−1) was “significantly decreased”, the “body weight of mice” value ([5]; IP, 16 days) was “little impact on the body weight” and the IC50 (hERG potassium channel) was > 30000 nM. For the same molecule, the KDM3A degradation (KDM3A) was “potently induce KDM3A and KDM3B degradation”.
